From ChEMBL document CHEMBL1126807, “Inhibition of bone resorption by H+/K(+)-ATPase inhibitors” (J Med Chem, 1993)

Assays:
[1] = Tested for the inhibition of reversibility of hog gastric H+/K+-ATPase at 0.05 uM (200-fold dilution after pre-incubation); assay type: functional, Sus scrofa, Stomach; parameters: scale not given: the % may be the effect or the level left
[2] = Tested for the inhibition of reversibility of hog gastric H+/K+-ATPase at 10 uM; assay type: functional, Sus scrofa, Stomach; parameters: scale not given: the % may be the effect or the level left
[3] = Tested for reversible inhibition against gastric H+/K+-ATPase isolated from porcine gastric microsomes; value ranges from […]; assay type: functional, Sus scrofa, Stomach
Rattus norvegicus [4] = species: Rattus norvegicus; assay: Tested for the inhibition of bone resorption by measuring mean pit size at 10 e -5 M (sd 1012); assay type: functional
Summary of the method: (§1)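 Osteoclasts mechanically disaggregated from neonatal rat long bones into Hepes-buffered medium 199, settled 30 s, allowed to attach to bone slices (2.5 mm²) for 15 min at 37 °C, washed, then cultured overnight in 10% newborn calf serum in Hanks-buffered MEM with or without drug. Cells removed with 10% NaOCl, slices gold-coated, entire surface scanned by SEM for pit number, pit size and resorbed plan area. Student's t-test.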

Rattus norvegicus [5] = species: Rattus norvegicus; assay: Tested for the inhibition of bone resorption by measuring mean pit size at 10 e -6 M (sd 963); assay type: functional; summary of the method: as §1
Rattus norvegicus [6] = species: Rattus norvegicus; assay: Tested for the inhibition of bone resorption in neonatal rat long bones by measuring mean pit size at 10 e -8 M (sd 1498); assay type: functional; summary of the method: as §1
Rattus norvegicus [7] = species: Rattus norvegicus; assay: Tested for the inhibition of bone resorption by measuring mean total resorption at 10 e -5 M (sd 2675); assay type: functional; summary of the method: as §1
Rattus norvegicus [8] = species: Rattus norvegicus; assay: Tested for the inhibition of bone resorption in neonatal rat long bones by measuring mean total resorption at 10 e -6 M (sd 4446); assay type: functional; summary of the method: as §1
Rattus norvegicus [9] = species: Rattus norvegicus; assay: Tested for the inhibition of bone resorption in neonatal rat long bones by measuring mean total resorption at 10 e -7 M (sd 4081); assay type: functional; summary of the method: as §1
Rattus norvegicus [10] = species: Rattus norvegicus; assay: Tested for the inhibition of bone resorption in neonatal rat long bones by measuring mean total resorption at 10 e -8 M (sd 7210); assay type: functional; summary of the method: as §1
Rattus norvegicus [11] = species: Rattus norvegicus; assay: Tested for the inhibition of bone resorption by measuring number of pits/slice at 10 e -5 M (sd 2.74); assay type: functional; summary of the method: as §1
Rattus norvegicus [12] = species: Rattus norvegicus; assay: Tested for the inhibition of bone resorption by measuring number of pits/slice at 10 e -6 M (sd 3.87); assay type: functional; summary of the method: as §1
Rattus norvegicus [13] = species: Rattus norvegicus; assay: Tested for the inhibition of bone resorption by measuring number of pits/slice at 10 e -7 M (sd 3.53); assay type: functional; summary of the method: as §1
Rattus norvegicus [14] = species: Rattus norvegicus; assay: Tested for the inhibition of bone resorption by measuring number of pits/slice at 10 e -8 M (sd 4.87); assay type: functional; summary of the method: as §1
Rattus norvegicus [15] = species: Rattus norvegicus; assay: Tested for inhibition of bone resorption by osteoclasts in a bone slice assay in rats at 10 e -7 M; assay type: functional; summary of the method: as §1
[16] = Tested for the inhibition of reversibility of hog gastric H+/K+-ATPase at 0.01 uM (200-fold dilution after pre-incubation); assay type: functional, Sus scrofa, Stomach; parameters: scale not given: the % may be the effect or the level left
[17] = Tested for the inhibition of reversibility of hog gastric H+/K+-ATPase at 2 uM; assay type: functional, Sus scrofa, Stomach; parameters: scale not given: the % may be the effect or the level left
[18] = Tested for reversible inhibition against gastric H+/K+-ATPase isolated from porcine gastric microsomes; value ranges from 3-10 uM; assay type: functional, Sus scrofa, Stomach
Rattus norvegicus [19] = species: Rattus norvegicus; assay: Tested for the inhibition of bone resorption by measuring mean pit size at 10 e -5 M (sd 562); assay type: functional; summary of the method: as §1
Rattus norvegicus [20] = species: Rattus norvegicus; assay: Tested for the inhibition of bone resorption by measuring mean pit size at 10 e -6 M (sd 814); assay type: functional; summary of the method: as §1
Rattus norvegicus [21] = species: Rattus norvegicus; assay: Tested for the inhibition of bone resorption by measuring mean pit size at 10 e -7 M (sd 1032); assay type: functional; summary of the method: as §1
Rattus norvegicus [22] = species: Rattus norvegicus; assay: Tested for the inhibition of bone resorption by measuring mean pit size at 10 e -8 M (sd 1092); assay type: functional; summary of the method: as §1
Rattus norvegicus [23] = species: Rattus norvegicus; assay: Tested for the inhibition of bone resorption by measuring mean total resorption at 10 e -5 M (sd 1111); assay type: functional; summary of the method: as §1
Rattus norvegicus [24] = species: Rattus norvegicus; assay: Tested for the inhibition of bone resorption by measuring mean total resorption at 10 e -6 M (sd 3349); assay type: functional; summary of the method: as §1
Rattus norvegicus [25] = species: Rattus norvegicus; assay: Tested for the inhibition of bone resorption by measuring mean total resorption at 10 e -7 M (sd 4088); assay type: functional; summary of the method: as §1
Rattus norvegicus [26] = species: Rattus norvegicus; assay: Tested for the inhibition of bone resorption by measuring mean total resorption at 10 e -8 M (sd 5079); assay type: functional; summary of the method: as §1
Rattus norvegicus [27] = species: Rattus norvegicus; assay: Tested for the inhibition of bone resorption by measuring number of pits/slice at 10 e -5 M (sd 1.88); assay type: functional; summary of the method: as §1
Rattus norvegicus [28] = species: Rattus norvegicus; assay: Tested for the inhibition of bone resorption by measuring number of pits/slice at 10 e -6 M (sd 3.46); assay type: functional; summary of the method: as §1
Rattus norvegicus [29] = species: Rattus norvegicus; assay: Tested for the inhibition of bone resorption by measuring number of pits/slice at 10 e -7 M (sd 3.94); assay type: functional; summary of the method: as §1
Rattus norvegicus [30] = species: Rattus norvegicus; assay: Tested for the inhibition of bone resorption by measuring number of pits/slice at 10 e -8 M (sd 5.51); assay type: functional; summary of the method: as §1
Rattus norvegicus [31] = species: Rattus norvegicus; assay: Tested for inhibition of bone resorption by osteoclasts in a bone slice assay in rats at 10 e -5 M; assay type: functional; summary of the method: as §1

CCOC(=O)CCC(=O)c1cnc2c(OC)cccc2c1Nc1ccccc1C
Activity [1]: 100%
Activity [2]: 60%
IC50 [3]: 10 µM
Mean pit size (Rattus norvegicus [4]): 948 µm²
Mean pit size (Rattus norvegicus [5]): 1190 µm²
Mean pit size (Rattus norvegicus [6]): 1450 µm²
Mean total resorption (Rattus norvegicus [7]): 2040 um2
Mean total resorption (Rattus norvegicus [8]): 4040 um2
Mean total resorption (Rattus norvegicus [9]): 4790 um2
Mean total resorption (Rattus norvegicus [10]): 8400 um2
No. of pits/slice (Rattus norvegicus [11]): 2.22
No. of pits/slice (Rattus norvegicus [12]): 3.39
No. of pits/slice (Rattus norvegicus [13]): 4.67
No. of pits/slice (Rattus norvegicus [14]): 5.89
IC50 (Rattus norvegicus [15]): 2 µM

CCOC(=O)c1cnc2c(OC)cccc2c1Nc1ccccc1C
Activity [16]: 90%
Activity [17]: 66%
IC50 [18]: 3 µM
Mean pit size (Rattus norvegicus [19]): 477 µm²
Mean pit size (Rattus norvegicus [20]): 798 µm²
Mean pit size (Rattus norvegicus [21]): 919 µm²
Mean pit size (Rattus norvegicus [22]): 926 µm²
Mean total resorption (Rattus norvegicus [23]): 1270 um2
Mean total resorption (Rattus norvegicus [24]): 7300 um2
Mean total resorption (Rattus norvegicus [25]): 9060 um2
Mean total resorption (Rattus norvegicus [26]): 8740 um2
No. of pits/slice (Rattus norvegicus [27]): 2.67
No. of pits/slice (Rattus norvegicus [28]): 9.17
No. of pits/slice (Rattus norvegicus [29]): 9.5
No. of pits/slice (Rattus norvegicus [30]): 9.83
IC50 (Rattus norvegicus [31]): 4 µM
